Molecules are shown by their SMILES. Calls of active or inactive are those of the source. The calls are words filed in the database; no cut-off is given here.

Consider three molecules from ChEMBL document CHEMBL4602702, “Red-Emitting Dibenzodiazepinone Derivatives as Fluorescent Dualsteric Probes for the Muscarinic Acetylcholine M2 Receptor” (J Med Chem, 2020).

The target of series [1] is T1, Muscarinic acetylcholine receptor M2 (Homo sapiens, UniProt P08172).
T1 sequence (P08172 whole entry): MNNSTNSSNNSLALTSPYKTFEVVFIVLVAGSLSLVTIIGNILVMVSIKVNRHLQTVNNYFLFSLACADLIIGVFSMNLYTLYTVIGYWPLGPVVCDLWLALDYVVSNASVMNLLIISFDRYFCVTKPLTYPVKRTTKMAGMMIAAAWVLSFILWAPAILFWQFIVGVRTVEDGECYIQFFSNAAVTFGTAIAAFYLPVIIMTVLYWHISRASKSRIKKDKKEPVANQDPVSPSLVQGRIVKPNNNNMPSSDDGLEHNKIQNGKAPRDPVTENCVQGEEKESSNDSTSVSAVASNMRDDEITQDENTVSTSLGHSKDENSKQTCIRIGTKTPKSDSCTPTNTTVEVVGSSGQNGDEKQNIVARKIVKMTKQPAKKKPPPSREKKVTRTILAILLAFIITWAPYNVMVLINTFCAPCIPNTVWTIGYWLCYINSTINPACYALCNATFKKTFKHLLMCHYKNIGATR
The series can be described thus: Binding affinity to human muscarinic M2 receptor expressed in CHO-K9 cells incubated in dark measured after 60 mins by Hoechst H33342 dye based confocal plate reader assay. It is filed as cell-based. The method, boiled down:
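Live CHO-hMxR cells (M1 or M2) incubated with fluorescent ligand at 22 °C in the dark for 1 h, washed, then imaged at once by high-content confocal plate reader.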

The target of series [2] is T2, Muscarinic acetylcholine receptor M2 (Homo sapiens) (UniProt P08172).
T2 sequence (whole entry): T1 sequence (P08172 whole entry)
The series can be described thus: Agonist activity at human muscarinic M2 receptor expressed in HEK293 cells co-expressing HA-Galphaq/i5 assessed as induction of Galphaq/i5-mediated IP1 accumulation by HTRF assay. It is filed as functional, cell-based. The method, boiled down: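 HEK-293 cells transiently co-transfected with hM2R and hybrid Gαqi5-HA, run in agonist mode at 37 °C; IP1 accumulation measured. Carbachol control from 14 independent experiments in duplicate; test ligands from three or four independent experiments in duplicate.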
(In general: TR-FRET usually uses a lanthanide donor and a delayed reading to cut background.)

For series [3], the target named is T1, Muscarinic acetylcholine receptor M2. Nature of the series: Binding affinity to human muscarinic M2 receptor expressed in […] cells incubated in dark at 22 degree C for 2 hrs by FACSCalibur flow cytometric saturation binding study. It is filed as cell-based. A general note: Flow cytometry measures light scatter and fluorescence of single cells or particles in a stream.

Series [4] is described as follows: Chemical stability of compound in PBS buffer assessed as retention time at pH 7.4 and 22 degree C measured up to 48 hrs by RP-HPLC analysis. It is filed as physicochemical. The conditions noted are these: pH 7.4, 48 h. The method, boiled down:
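Fluorescent ligand stability checked in PBS pH 7.4 over 48 h by RP-HPLC on a C18 column with an aqueous TFA/acetonitrile gradient, oven at 25 °C, detection at 220 nm.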

Series [5] addresses Muscarinic acetylcholine receptor M3 (Homo sapiens, UniProt P20309). Nature of the series: Displacement of [3H]-NMS from human muscarinic M3 receptor stably expressed in CHO-K9 cells by radioligand competitive binding assay. It is filed as cell-based. The method, boiled down:
(§1)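 Equilibrium competition binding at live CHO-hMxR cells with [3H]NMS at M1 0.2, M2 0.2, M3 0.2, M4 0.1, M5 0.3 nM. […] Four-parameter logistic fit converted to pKi; at least three experiments in triplicate (some two).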

Series [6] addresses T2, Muscarinic acetylcholine receptor M2 (Homo sapiens). Nature of the series: Binding affinity to human muscarinic M2 receptor expressed in […] cells assessed as unspecific binding at Kd incubated in dark at 22 degree C for 2 hrs in presence of atropine by FACSCalibur flow cytometric saturation binding study relative to control. It is filed as cell-based.
The target is the same in series [7]. The series can be described thus: Binding affinity to human muscarinic M2 receptor expressed in CHO-K9 cells assessed as observed association rate constant at 22 +/- 1 degree C incubated under shaking condition in dark for 1 to 300 mins by flow cytometric saturation binding study. It is filed as cell-based.
The target in series [8] is T3, Muscarinic acetylcholine receptor M5 (Homo sapiens, UniProt P08912).
T3 sequence (P08912 whole entry): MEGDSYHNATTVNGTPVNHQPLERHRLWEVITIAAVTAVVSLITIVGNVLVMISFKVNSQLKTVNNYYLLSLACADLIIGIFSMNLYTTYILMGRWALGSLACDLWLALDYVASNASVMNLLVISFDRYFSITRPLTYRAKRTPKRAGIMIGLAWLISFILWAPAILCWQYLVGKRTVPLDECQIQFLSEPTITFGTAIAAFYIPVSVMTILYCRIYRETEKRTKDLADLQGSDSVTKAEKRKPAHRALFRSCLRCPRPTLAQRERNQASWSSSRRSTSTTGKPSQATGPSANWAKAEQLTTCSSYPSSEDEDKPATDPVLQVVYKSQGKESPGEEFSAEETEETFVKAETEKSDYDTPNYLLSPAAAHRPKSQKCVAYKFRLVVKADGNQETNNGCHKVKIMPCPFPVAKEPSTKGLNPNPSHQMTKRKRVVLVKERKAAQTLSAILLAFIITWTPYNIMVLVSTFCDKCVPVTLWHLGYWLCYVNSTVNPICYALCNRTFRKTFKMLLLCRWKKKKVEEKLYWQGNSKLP
The series can be described thus: Displacement of [3H]-NMS from human muscarinic M5 receptor stably expressed in CHO-K9 cells by radioligand competitive binding assay. It is filed as cell-based. In outline:
as §1

In series [9] the target is T1, Muscarinic acetylcholine receptor M2. Nature of the series: Displacement of [3H]-NMS from human muscarinic M2 receptor stably expressed in CHO-K9 cells by radioligand competitive binding assay. It is filed as cell-based. The method, boiled down:
as §1
Background: Displacement assays read how much labelled ligand stays bound in the presence of the test substance.

Series [10] concerns the target T2, Muscarinic acetylcholine receptor M2 (Homo sapiens). Nature of the series: Competitive binding affinity to human muscarinic M2 receptor expressed in CHO-K9 cells assessed as rightward shift of saturation isotherm resulting in Schild regression in presence of increasing concentration of W84 by Schild-like analysis. It is filed as cell-based. In outline:
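High-content imaging saturation binding of fluorescent ligand at intact CHO-hM2R cells in the presence of increasing concentrations of the allosteric modulator W84. Rightward shifts (ΔpKd) plotted as log(r−1) vs log[modulator], with r = 10^ΔpKd. Three independent experiments in triplicate.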

Series [11] has the same target. The series can be described thus: Binding affinity to human muscarinic M2 receptor expressed in CHO-K9 cells assessed as increase in intracellular fluorescence intensity at 30 nM incubated for 45 mins by confocal microscopy.
Series [12] concerns the target T4, Muscarinic acetylcholine receptor M1 (Homo sapiens, UniProt P11229).
T4 sequence (P11229 whole entry): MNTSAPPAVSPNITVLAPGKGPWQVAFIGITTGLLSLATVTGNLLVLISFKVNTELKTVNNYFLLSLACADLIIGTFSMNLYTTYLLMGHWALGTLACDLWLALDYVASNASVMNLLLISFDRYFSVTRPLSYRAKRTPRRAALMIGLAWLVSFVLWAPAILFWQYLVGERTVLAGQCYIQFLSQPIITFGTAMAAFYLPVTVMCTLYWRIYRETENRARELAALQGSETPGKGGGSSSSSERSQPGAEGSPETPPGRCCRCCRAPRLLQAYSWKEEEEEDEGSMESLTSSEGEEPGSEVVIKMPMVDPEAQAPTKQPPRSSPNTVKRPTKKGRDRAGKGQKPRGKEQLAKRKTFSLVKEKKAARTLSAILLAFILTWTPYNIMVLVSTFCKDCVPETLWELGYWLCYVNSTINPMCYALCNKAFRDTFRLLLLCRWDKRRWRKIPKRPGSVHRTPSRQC
The series can be described thus: Displacement of [3H]-NMS from human muscarinic M1 receptor stably expressed in CHO-K9 cells by radioligand competitive binding assay. It is filed as cell-based. In outline:
as §1

Chain of Muscarinic acetylcholine receptor M3 (P20309 whole entry): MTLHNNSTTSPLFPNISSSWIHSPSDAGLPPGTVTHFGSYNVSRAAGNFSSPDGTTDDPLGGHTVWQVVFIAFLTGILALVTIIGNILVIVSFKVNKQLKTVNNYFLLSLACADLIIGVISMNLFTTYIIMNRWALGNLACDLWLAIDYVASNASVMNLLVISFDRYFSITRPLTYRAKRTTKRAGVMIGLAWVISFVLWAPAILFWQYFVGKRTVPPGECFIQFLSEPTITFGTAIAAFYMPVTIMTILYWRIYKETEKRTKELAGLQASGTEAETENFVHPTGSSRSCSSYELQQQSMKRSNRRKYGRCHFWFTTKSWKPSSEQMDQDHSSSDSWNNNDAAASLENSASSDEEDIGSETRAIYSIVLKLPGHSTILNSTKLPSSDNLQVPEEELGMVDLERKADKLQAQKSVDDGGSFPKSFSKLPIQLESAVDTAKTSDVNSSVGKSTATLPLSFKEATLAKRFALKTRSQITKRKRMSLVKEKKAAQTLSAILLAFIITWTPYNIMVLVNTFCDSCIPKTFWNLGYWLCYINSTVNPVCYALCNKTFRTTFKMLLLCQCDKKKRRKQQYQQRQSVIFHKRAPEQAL

As usually defined, the Ki is the dissociation constant of the complex between target and ligand, obtained from inhibition or displacement. A lower Ki goes with tighter binding. In the case of `CC1(C)C(/C=C/C=C/C=C2/N(CCCCCC(=O)NCCNC(=O)CCc3cn(CCCCC4CCN(CC(=O)N5c6ccccc6NC(=O)c6ccccc65)CC4)cn3)c3ccc(S(=O)(=O)O)cc3C2(C)C)=[N+](CCCCS(=O)(=O)[O-])c2ccccc21.O=C(O)C(F)(F)F`, the Kd in [1] (read-out: Kd) is 12.6 nM; in [1] (read-out: pKd (converted)), 11.5 nM; in series [3] (read-out: Kd), 4.1 nM; in series [3] (read-out: pKd (converted)), 4.47 nM. The result in series [2] was inactive. The Retention_time in [4] came out at 10.3 min. The Ki in series [5] is 155 nM; in series [8], 166 nM; in series [9], 0.794 nM; in series [12] it was 5.25 nM. Also, the Activity in series [6] stood at 10%. Besides, the K in series [7] turned out to be 0.026 min⁻¹. Besides, the outcome in series [10] and in [11] was Active.
With `CC1(C)C(/C=C/C=C/C=C2/N(CCCCCC(=O)NCc3cc(C(=O)NCCNC(=O)CCc4cn(CCCCC5CCN(CC(=O)N6c7ccccc7NC(=O)c7ccccc76)CC5)cn4)cc(C(=O)NCCNC(=O)CCc4cn(CCCCC5CCN(CC(=O)N6c7ccccc7NC(=O)c7ccccc76)CC5)cn4)c3)c3ccc(S(=O)(=O)O)cc3C2(C)C)=[N+](CCCCS(=O)(=O)[O-])c2ccccc21.O=C(O)C(F)(F)F.O=C(O)C(F)(F)F.O=C(O)C(F)(F)F`, the Kd is 2.9 nM in series [1] (read-out: Kd), 5.62 nM in [1] (read-out: pKd (converted)), 3.2 nM in [3] (read-out: Kd) and 3.09 nM in [3] (read-out: pKd (converted)). Moreover, the result in series [2] was inactive. The Retention_time in series [4] was found to be 10.4 min. For the same molecule, the inhibition constant (Ki) in series [5] was 75.9 nM; in series [8], 407 nM; in series [9] it was 0.631 nM; in series [12], 2.29 nM. For the same molecule, the Activity in series [6] is less than 5%. Moreover, in [7], the K came out at 0.024 min⁻¹. Moreover, the result in series [10] and in series [11] was Active.
On to `CC1(C)C(/C=C/C=C/C=C2/N(CCCCCC(=O)NCCN3CCN(CCCCC4CCN(CC(=O)N5c6ccccc6NC(=O)c6ccccc65)CC4)CC3)c3ccc(S(=O)(=O)O)cc3C2(C)C)=[N+](CCCCS(=O)(=O)[O-])c2ccccc21.O=C(O)C(F)(F)F.O=C(O)C(F)(F)F`, for which the Kd is 5.3 nM in series [1] (read-out: Kd), 4.68 nM in [1] (read-out: pKd (converted)), 0.8 nM in series [3] (read-out: Kd) and 0.891 nM in series [3] (read-out: pKd (converted)). Besides, the outcome in [2] was inactive. In [4], the Retention_time amounted to 18.2 min. In addition, the inhibitory constant (Ki) in series [5] was 81.3 nM; in [8] it was 135 nM; in [9] it was 0.525 nM; in [12] it was 2.88 nM. Also, the Activity in series [6] stood at 10%. Besides, in series [7], the K was 0.014 min⁻¹. The result in series [10] and in [11] was Active.
